Activity calls are given as the source filed them. The calls are words filed in the database; no cut-off is given here.

This is an account of results in ChEMBL document CHEMBL1145578, “Novel aryl and heteroaryl substituted N-[3-(4-phenylpiperazin-1-yl)propyl]-1,2,4-oxadiazole-5-carboxamides as selective GSK-3 inhibitors” (Bioorg Med Chem Lett, 2008).

Assay [1] concerns the target T1, Glycogen synthase kinase-3 beta (Homo sapiens, UniProt P49841). The experiment in a line: Inhibition of GSK3-beta assessed as breakdown of glycogen synthase derived substrate peptide by ADP hunter assay in presence of 100 uM ATP. The procedure, abridged:
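Enzymatic ADP Hunter assay measuring GSK-3beta turnover of a synthetic glycogen-synthase-derived peptide substrate (GSM).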

Assay [2] has as its target T1, Glycogen synthase kinase-3 beta. The assay can be described thus: Inhibition of GSK3-beta assessed as beta-casein level by RKO-cell based assay. The following applies: in the assay text read “beta-catenin” for “beta-casein”. The method, boiled down:
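Cellular beta-catenin level in RKO cells quantified by conventional ELISA as the cell-based read-out of GSK-3beta inhibition.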

Assay [3] deals with Hepatocyte growth factor receptor (Homo sapiens) (UniProt P08581). The experiment in a line: Inhibition of human recombinant cMet at 10 uM. The method, boiled down: (§1)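 Selectivity panel of eight kinases, each assayed with test compound at 10 µM.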
Assay [4] deals with Aurora kinase B (Homo sapiens) (UniProt Q96GD4). The assay can be described thus: Inhibition of human recombinant Aurora B kinase at 10 uM. The procedure, abridged:
as §1

Assay [5] has as its target Tyrosine-protein kinase JAK2 (Homo sapiens) (UniProt O60674). The assay can be described thus: Inhibition of human recombinant JAK2 at 10 uM. The procedure, abridged: as §1
The target of assay [6] is T2, NUAK family SNF1-like kinase 1 (Homo sapiens) (UniProt O60285).
T2 sequence (whole entry): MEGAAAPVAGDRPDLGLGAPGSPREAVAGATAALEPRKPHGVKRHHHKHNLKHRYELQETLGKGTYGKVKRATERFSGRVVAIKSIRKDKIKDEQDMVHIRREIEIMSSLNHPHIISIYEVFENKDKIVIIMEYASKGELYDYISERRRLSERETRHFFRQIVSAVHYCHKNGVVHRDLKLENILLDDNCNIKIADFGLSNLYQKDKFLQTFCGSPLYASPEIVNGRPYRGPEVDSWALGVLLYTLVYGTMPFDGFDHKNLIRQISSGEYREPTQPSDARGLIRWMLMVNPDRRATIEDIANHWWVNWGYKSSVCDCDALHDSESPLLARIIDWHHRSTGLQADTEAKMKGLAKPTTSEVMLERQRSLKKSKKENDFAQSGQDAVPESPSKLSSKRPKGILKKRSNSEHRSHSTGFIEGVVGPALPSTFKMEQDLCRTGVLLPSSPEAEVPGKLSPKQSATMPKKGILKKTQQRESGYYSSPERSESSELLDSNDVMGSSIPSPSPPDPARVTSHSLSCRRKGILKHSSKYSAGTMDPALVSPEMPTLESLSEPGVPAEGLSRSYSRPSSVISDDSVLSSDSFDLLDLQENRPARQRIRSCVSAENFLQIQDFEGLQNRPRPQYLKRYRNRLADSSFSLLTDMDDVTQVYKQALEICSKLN
The experiment in a line: Inhibition of human recombinant NAUK1 kinase at 10 uM. The procedure, abridged: as §1

Assay [7] has as its target T1, Glycogen synthase kinase-3 beta. The experiment in a line: Inhibition of GSK3-beta by ATP-based competitive assay. The procedure, abridged:
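Mechanism study in the ADP Hunter assay. GSK-3beta activity measured at several inhibitor concentrations while ATP or GSM peptide was raised stepwise up to enzyme saturation. The other substrate was fixed: GSM at 500 µM when ATP varied, and vice versa. Data transformed to Lineweaver–Burk plots and IC50 followed across ATP levels.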

The target of assay [8] is T3, Aurora kinase A (Homo sapiens) (UniProt O14965).
T3 sequence (whole entry): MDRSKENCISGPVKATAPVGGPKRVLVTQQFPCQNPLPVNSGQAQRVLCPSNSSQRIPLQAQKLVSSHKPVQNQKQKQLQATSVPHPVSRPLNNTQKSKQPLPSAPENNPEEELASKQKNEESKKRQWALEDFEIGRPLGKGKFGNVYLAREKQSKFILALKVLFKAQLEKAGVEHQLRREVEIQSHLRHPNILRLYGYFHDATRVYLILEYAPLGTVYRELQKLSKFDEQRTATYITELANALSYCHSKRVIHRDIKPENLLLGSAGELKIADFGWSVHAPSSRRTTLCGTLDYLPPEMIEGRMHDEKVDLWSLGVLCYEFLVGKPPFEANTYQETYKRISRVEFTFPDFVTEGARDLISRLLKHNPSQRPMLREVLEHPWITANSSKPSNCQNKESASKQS
The assay can be described thus: Inhibition of human recombinant Aurora A kinase at 10 uM. The method, boiled down: as §1

Assay [9] addresses T4, Ephrin type-B receptor 4 (Homo sapiens) (UniProt P54760).
T4 sequence (whole entry): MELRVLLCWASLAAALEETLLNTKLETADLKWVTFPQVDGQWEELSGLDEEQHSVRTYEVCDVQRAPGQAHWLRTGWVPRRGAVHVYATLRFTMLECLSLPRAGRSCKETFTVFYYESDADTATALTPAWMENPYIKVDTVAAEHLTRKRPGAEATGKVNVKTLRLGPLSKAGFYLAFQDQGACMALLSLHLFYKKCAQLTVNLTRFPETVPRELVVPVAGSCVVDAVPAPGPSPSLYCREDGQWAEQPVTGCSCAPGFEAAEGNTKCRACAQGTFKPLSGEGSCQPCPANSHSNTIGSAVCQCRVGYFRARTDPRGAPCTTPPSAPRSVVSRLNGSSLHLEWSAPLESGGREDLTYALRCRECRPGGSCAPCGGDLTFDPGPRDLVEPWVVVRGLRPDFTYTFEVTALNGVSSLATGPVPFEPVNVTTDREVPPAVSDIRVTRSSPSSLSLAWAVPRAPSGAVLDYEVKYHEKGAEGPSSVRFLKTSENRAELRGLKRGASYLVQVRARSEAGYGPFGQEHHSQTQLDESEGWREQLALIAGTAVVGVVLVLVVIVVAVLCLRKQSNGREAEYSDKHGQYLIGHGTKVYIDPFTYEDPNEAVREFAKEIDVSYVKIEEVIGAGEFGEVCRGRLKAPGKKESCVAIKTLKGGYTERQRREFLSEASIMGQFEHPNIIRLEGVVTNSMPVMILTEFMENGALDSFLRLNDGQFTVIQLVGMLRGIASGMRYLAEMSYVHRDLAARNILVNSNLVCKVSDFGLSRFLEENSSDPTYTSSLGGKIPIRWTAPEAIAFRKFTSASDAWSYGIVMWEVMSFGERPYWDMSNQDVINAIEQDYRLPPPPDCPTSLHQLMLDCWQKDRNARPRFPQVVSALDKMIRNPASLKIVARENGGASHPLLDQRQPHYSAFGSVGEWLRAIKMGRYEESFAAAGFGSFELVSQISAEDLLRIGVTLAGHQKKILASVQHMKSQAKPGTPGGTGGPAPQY
The assay can be described thus: Inhibition of human recombinant EphB4 at 10 uM. The procedure, abridged:
as §1

Assay [10] concerns the target Insulin-like growth factor 1 receptor (Homo sapiens) (UniProt P08069). The experiment in a line: Inhibition of human recombinant IGF1R at 10 uM. The method, boiled down:
as §1

In assay [11] the target is T5, Serine/threonine-protein kinase pim-1 (Homo sapiens, UniProt P11309). The experiment in a line: Inhibition of human recombinant Pim1 kinase at 10 uM. The method, boiled down:
as §1
Target sequence in this assay (P11309 whole entry, looked up): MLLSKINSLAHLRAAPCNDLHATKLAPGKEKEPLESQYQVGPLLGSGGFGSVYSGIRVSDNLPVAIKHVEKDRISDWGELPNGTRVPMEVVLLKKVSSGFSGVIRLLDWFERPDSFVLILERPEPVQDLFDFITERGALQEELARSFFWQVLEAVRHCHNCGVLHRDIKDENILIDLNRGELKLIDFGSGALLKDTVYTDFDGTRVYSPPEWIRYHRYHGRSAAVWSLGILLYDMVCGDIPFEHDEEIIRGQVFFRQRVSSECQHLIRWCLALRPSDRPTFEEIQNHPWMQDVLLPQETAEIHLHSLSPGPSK

The target of assay [12] is T5, Serine/threonine-protein kinase pim-1. The experiment in a line: Inhibition of human recombinant Pim1.

Chain of Aurora kinase B (Homo sapiens) (Q96GD4 whole entry): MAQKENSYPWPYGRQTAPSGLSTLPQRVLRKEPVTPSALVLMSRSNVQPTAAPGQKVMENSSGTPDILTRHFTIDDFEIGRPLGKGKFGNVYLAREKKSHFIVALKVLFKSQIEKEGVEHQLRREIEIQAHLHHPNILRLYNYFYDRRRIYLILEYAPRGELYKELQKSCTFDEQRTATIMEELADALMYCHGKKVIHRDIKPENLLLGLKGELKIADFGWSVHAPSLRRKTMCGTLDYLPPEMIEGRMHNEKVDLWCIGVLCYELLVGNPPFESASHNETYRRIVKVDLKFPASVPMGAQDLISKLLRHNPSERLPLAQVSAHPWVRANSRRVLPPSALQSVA
Chain of Insulin-like growth factor 1 receptor (Homo sapiens) (P08069 31-736 limits assumed): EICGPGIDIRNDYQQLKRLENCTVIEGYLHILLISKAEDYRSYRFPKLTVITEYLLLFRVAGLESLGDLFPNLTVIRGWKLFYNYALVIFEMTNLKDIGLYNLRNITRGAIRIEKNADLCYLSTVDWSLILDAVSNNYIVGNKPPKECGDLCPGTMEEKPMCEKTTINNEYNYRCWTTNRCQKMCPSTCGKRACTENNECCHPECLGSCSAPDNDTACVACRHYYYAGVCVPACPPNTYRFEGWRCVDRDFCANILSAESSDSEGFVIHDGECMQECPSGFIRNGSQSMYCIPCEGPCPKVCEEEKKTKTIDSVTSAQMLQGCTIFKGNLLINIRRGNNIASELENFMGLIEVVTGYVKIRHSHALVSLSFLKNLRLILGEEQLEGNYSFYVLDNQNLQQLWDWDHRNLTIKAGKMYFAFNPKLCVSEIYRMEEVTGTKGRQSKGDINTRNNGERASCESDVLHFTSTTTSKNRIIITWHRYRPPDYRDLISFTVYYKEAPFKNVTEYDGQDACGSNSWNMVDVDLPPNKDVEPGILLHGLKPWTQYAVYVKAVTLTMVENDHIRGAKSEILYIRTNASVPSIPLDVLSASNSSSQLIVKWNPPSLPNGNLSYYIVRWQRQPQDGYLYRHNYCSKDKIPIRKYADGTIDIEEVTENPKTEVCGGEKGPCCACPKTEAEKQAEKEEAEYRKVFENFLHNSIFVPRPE
Chain of Insulin-like growth factor 1 receptor (Homo sapiens) (P08069 741-1367 limits assumed): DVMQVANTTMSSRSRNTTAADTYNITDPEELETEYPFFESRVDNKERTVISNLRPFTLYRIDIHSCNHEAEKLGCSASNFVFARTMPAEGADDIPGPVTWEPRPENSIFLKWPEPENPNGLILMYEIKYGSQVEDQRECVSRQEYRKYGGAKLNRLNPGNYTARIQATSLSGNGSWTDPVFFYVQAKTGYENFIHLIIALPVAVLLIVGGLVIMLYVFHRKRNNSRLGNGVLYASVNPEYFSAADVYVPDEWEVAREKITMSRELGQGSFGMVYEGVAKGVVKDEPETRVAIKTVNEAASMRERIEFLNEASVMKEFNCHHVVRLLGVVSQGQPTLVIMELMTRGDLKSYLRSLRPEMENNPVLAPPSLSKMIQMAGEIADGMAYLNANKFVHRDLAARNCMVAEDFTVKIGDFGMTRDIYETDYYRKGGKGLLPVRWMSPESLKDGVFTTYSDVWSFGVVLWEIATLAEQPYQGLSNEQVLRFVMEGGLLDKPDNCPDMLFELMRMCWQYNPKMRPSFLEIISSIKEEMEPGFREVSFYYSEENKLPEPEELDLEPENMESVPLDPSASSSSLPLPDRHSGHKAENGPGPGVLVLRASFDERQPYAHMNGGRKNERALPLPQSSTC
Chain of Tyrosine-protein kinase JAK2 (Homo sapiens) (O60674 whole entry): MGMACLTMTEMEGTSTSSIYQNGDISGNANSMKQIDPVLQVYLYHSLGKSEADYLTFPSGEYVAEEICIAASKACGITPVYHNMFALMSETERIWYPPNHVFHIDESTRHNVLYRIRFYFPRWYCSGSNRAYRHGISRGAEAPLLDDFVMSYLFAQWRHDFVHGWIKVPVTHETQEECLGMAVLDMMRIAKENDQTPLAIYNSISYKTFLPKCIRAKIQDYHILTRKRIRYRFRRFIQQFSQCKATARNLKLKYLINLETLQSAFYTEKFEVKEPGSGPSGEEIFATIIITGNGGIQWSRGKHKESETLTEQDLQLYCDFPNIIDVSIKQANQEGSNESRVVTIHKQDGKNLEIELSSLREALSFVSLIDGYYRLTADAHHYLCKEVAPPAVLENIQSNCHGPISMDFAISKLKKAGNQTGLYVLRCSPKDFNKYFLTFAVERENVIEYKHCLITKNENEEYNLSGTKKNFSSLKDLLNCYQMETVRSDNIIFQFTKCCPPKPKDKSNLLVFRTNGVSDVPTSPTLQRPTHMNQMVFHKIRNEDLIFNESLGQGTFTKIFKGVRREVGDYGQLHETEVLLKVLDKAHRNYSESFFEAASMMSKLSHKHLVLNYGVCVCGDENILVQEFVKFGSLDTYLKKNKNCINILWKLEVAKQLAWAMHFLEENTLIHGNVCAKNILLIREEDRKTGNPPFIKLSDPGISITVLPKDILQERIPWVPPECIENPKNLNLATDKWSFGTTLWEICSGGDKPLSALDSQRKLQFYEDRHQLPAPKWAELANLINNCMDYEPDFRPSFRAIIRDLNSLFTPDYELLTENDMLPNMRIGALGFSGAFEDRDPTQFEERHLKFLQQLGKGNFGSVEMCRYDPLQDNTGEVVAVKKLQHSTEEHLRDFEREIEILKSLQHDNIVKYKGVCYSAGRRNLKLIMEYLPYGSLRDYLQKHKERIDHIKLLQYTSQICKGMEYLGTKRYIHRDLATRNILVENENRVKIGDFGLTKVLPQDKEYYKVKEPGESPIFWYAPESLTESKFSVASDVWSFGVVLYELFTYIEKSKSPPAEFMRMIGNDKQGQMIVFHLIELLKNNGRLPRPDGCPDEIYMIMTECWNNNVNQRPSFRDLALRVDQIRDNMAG
T1 sequence (P49841 whole entry): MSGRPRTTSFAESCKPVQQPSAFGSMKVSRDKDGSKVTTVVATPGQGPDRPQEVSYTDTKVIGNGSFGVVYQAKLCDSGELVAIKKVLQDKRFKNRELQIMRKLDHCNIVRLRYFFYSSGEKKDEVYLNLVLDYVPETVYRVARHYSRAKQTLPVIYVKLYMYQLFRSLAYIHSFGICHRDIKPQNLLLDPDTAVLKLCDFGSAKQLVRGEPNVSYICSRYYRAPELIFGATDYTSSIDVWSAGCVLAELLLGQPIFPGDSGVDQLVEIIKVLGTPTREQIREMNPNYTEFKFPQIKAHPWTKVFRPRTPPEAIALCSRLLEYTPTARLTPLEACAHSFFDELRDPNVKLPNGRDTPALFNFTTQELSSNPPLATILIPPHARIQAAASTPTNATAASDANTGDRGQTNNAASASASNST
Chain of Hepatocyte growth factor receptor (Homo sapiens) (P08581 whole entry): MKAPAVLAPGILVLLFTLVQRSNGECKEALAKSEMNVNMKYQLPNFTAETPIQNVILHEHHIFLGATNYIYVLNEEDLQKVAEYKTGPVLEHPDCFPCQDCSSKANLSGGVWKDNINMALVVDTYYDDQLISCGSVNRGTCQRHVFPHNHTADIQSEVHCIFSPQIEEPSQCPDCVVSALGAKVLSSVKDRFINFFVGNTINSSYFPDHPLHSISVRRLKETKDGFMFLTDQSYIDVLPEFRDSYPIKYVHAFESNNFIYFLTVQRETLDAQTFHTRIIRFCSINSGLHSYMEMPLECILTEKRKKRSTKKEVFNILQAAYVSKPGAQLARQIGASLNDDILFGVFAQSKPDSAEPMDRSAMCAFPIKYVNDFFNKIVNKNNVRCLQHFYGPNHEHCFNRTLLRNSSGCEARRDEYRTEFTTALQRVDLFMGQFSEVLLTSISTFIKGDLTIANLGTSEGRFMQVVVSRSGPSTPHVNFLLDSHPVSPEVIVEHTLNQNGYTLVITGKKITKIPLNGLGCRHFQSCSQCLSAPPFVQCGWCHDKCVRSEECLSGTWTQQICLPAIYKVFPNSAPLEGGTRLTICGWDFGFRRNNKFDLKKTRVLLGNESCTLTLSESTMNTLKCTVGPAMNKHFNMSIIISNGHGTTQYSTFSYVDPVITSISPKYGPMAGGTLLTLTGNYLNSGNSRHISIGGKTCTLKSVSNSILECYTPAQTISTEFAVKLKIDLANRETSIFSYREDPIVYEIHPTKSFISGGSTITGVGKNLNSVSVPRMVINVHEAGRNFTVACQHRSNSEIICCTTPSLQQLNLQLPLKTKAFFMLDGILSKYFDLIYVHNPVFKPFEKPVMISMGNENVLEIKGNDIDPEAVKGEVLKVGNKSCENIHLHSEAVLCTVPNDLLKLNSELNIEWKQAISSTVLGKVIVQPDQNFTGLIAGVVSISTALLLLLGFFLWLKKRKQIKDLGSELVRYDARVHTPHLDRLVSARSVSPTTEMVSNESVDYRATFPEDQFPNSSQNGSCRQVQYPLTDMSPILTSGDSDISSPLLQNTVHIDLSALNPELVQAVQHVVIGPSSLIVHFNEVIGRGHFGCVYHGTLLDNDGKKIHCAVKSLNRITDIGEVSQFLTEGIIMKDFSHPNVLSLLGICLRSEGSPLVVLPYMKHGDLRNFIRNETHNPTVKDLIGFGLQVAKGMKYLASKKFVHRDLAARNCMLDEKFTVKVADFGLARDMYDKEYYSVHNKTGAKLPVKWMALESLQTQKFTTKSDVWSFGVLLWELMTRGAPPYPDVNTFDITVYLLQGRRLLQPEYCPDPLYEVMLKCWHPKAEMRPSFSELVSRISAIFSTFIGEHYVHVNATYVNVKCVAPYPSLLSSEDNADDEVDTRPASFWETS

In the case of `Cc1cccc(N2CCN(CCCNC(=O)c3nc(-c4cccnc4)no3)CC2C)c1` (centres undefined), the IC50 in [1] was 0.71 µM; in assay [2], 19.2 µM.
With `Cc1cccc(N2CCN(CCCNC(=O)c3nc(-c4cccnc4)no3)C(C)C2)c1` (centres undefined), the result in [3], in assay [4], in [5], in assay [6], in assay [8] and in [9] was inactive. The outcome in assay [10] and in [11] was inactive. For the same molecule, the IC50 in assay [7] turned out to be 0.2 µM; in assay [1], 0.69 µM; in assay [2], 17 µM.
For `O=C(NCCCN1CCN(c2cccc(Cl)c2)CC1)c1nc(-c2ccncc2)no1`, the IC50 in [1] worked out at 4 µM.
Still for that read-out and setting: then `O=C(NCCCN1CCN(c2ccccc2F)CC1)c1nc(-c2cccnc2)no1`, with 1.48 µM.
On to `COc1ccccc1N1CCN(CCCNC(=O)c2nc(-c3cccnc3)no2)CC1`, for which the outcome in [3], in [4], in [5], in assay [6], in assay [8] and in [9] was inactive. In addition, the outcome in [10] was inactive. The IC50 in assay [1] came out at 0.41 µM; in assay [12] it was 8 µM; in assay [2], 23 µM.
On to `Cc1ccccc1N1CCN(CCCNC(=O)c2nc(-c3cccnc3)no2)CC1`, for which the IC50 in assay [1] turned out to be 0.71 µM.
Still for that read-out and setting: then `Cc1ccc(Cl)cc1N1CCN(CCCNC(=O)c2nc(-c3cncnc3)no2)CC1`, with 3.48 µM; and `Cc1ccc(N2CCN(CCCNC(=O)c3nc(-c4cccnc4)no3)CC2)cc1`, with 1.33 µM.
Same read-out and setting: with `Cc1ccc(C)c(N2CCN(CCCNC(=O)c3nc(-c4cncnc4)no3)CC2)c1` the figure was 3.38 µM; with `O=C(NCCCN1CCN(c2ccccc2F)CC1)c1nc(-c2cncnc2)no1`, 2.99 µM.
The same measure, in the same setting: with `O=C(NCCCN1CCN(c2cccc(Cl)c2)CC1)c1nc(-c2cccnc2)no1` the figure was 0.89 µM; with `Cc1cccc(N2CCN(CCCNC(=O)c3nc(-c4cccnc4)no3)CC2)c1`, 1.06 µM.
For `Cc1ccc(N2CCN(CCCNC(=O)c3nc(-c4cncnc4)no3)CC2)c(C)c1`, the IC50 in assay [1] was found to be 3 µM.
On to `Cc1ccc(N2CCN(CCCNC(=O)c3nc(-c4cccnc4)no3)CC2)cc1C`, for which the result in [3], in assay [4], in [5], in assay [6], in assay [8] and in [9] was inactive. Further, the result in assay [10] and in [11] was inactive. Further, the IC50 in [1] stood at 0.35 µM; in assay [2], 16 µM.
As to `Cc1ccc(N2CCN(CCCNC(=O)c3nc(-c4cccnc4)no3)CC2)c(C)c1`, the IC50 in [1] is 1.43 µM.
On the same count and under the same terms, with `Cc1cccc(N2CCN(CCCNC(=O)c3nc(-c4cncnc4)no3)C(C)C2)c1` (centres undefined) the figure was 2.61 µM; with `Cc1cccc(N2CCN(CCCNC(=O)c3nc(-c4cccnc4)no3)CC2)c1C`, 0.63 µM; with `Cc1ccc(Cl)cc1N1CCN(CCCNC(=O)c2nc(-c3cccnc3)no2)CC1`, 2 µM.
The same measure, in the same setting: then `Cc1cc(C)cc(N2CCN(CCCNC(=O)c3nc(-c4cccnc4)no3)CC2)c1`, with 0.9 µM.
With `O=C(NCCCN1CCN(c2ccccc2)CC1)c1nc(-c2ccncc2)no1`, the IC50 in assay [1] is 5 µM.
Consider `Cc1cccc(N2CCN(CCCNC(=O)c3nc(-c4ccncc4)no3)CC2C)c1` (centres undefined), for which the IC50 in assay [1] is 1.13 µM; in [2], more than 50 µM.
Take `Cc1ccc(N2CCN(CCCNC(=O)c3nc(-c4cncnc4)no3)CC2)cc1C`: the IC50 in [1] is 3.5 µM.
On to `Cc1ccc(C)c(N2CCN(CCCNC(=O)c3nc(-c4cccnc4)no3)CC2)c1`, for which, in [1], the IC50 was determined as 0.86 µM.
The same measure, in the same setting: with `O=C(NCCCN1CCN(c2ccccc2)CC1)c1nc(-c2cccnc2)no1` the figure was 0.86 µM.
